Measured values: publication PMC4451255 (Bioorganic & medicinal chemistry, 2015)
Residue numbers refer to the chain shown, from its start.

Columns and labels:
wild-type Shp2 [1] = molecular target: T1, wild-type Shp2 (Homo sapiens, UniProt Q06124); test: FlAsH inhibition of purified PTP catalytic domain, pNPP assay; type: biochemical
T1 sequence (Q06124 247-517 limits assumed): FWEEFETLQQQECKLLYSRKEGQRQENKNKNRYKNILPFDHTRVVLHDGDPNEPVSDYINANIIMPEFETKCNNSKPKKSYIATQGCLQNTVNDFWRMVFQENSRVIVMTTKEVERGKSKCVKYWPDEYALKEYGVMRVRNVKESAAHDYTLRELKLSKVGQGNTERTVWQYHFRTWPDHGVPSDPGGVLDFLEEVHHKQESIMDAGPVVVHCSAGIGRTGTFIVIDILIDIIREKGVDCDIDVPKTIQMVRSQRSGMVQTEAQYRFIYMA
Summary of the method: (§1)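 Two set-ups, both using His6-tagged catalytic domain (50 nM) and pNPP in pH 7.0 3,3-dimethylglutarate buffer. In the first, enzyme is incubated with 125 nM test compound plus β-mercaptoethanol (0–1 mM), then activity is normalized to no-compound controls. In the second, there is no pre-incubation: pNPP at the enzyme's KM sits with a fixed compound level at 37 °C, enzyme starts the reaction, and A405 is followed continuously.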

V368C Shp2 [2] = molecular target: T2, V368C Shp2 (Homo sapiens, UniProt Q06124, V368C); test: as above; type: biochemical
T2 sequence (Q06124 247-517 V368C limits assumed): T1 sequence (Q06124 247-517 limits assumed) with V122C
Summary of the method: as §1

wild-type PTP1B [3] = test: FlAsH inhibition of purified PTP catalytic domain, pNPP assay; type: biochemical, human; conditions: purified enzyme 50 nM, 120-minute pre-incubation
Summary of the method: (§2)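 His6-tagged PTP catalytic domains (50 nM) are pre-incubated 120 min at 37 °C with test compound or DMSO (1% v/v). Activity is then assayed at 37 °C with pNPP at each enzyme's previously determined KM in 50 mM 3,3-dimethylglutarate pH 7.0, 1 mM EDTA, 50 mM NaCl. The reaction is quenched with NaOH and A405 read. Activity is normalized to DMSO-only control, triplicate, ≥3 independent experiments.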

P87C PTP1B [4] = molecular target: T3, P87C PTP1B (Homo sapiens, UniProt P18031, P87C); test: FlAsH inhibition of purified PTP catalytic domain, pNPP assay; type: biochemical; conditions: 500 nM FlAsH, continuous pNPP assay
T3 sequence (P18031 3-277 P87C limits assumed): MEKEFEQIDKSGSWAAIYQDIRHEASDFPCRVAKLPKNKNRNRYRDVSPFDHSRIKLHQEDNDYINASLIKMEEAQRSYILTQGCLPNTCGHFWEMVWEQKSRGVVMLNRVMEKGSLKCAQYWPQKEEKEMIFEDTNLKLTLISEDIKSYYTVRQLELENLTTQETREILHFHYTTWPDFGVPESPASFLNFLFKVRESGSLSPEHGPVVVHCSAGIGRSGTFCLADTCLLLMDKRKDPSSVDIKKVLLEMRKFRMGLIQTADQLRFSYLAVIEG
Summary of the method: (§3)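 No pre-incubation. pNPP at the enzyme's KM is held with 500 nM test compound or DMSO (1%) in pH 7.0 PTP buffer at 37 °C, and reactions are started by adding His6-tagged catalytic domain (50 nM). A405 is monitored continuously at 37 °C. Rates over 1-min windows are normalized to DMSO control; three independent runs are averaged and fitted as single-variable exponential decay.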

P87C/A122C PTP1B [5] = molecular target: T4, P87C/A122C PTP1B (Homo sapiens, UniProt P18031, A122C/P87C); test: as above; type: biochemical; conditions: purified enzyme 50 nM, time-dependent
T4 sequence (P18031 3-277 P87C/A122C limits assumed): T3 sequence (P18031 3-277 P87C limits assumed) with A120C
Summary of the method: as §3

wild-type FAP-1 [6] = test: FlAsH inhibition of purified PTP catalytic domain, pNPP assay; type: biochemical, human; conditions: purified enzyme 50 nM, one equivalent of FlAsH
Summary of the method: as §2

P2285C/Q2320C FAP-1 [7] = test: as above; type: biochemical, human; conditions: purified enzyme 50 nM, one equivalent of FlAsH
Summary of the method: as §2

wild-type PTPH-1 [8] = test: as above; type: biochemical, human; conditions: purified enzyme 50 nM, one equivalent of FlAsH
Summary of the method: as §2

P720C/H755C PTPH-1 [9] = test: as above; type: biochemical, human; conditions: purified enzyme 50 nM, one equivalent of FlAsH
Summary of the method: as §2

wild-type HePTP [10] = test: as above; type: biochemical, human; conditions: purified enzyme 50 nM, one equivalent of FlAsH
Summary of the method: as §2

P160C/V184C HePTP [11] = test: FlAsH inhibition of purified PTP catalytic domain, pNPP assay; type: biochemical, human; conditions: purified enzyme 50 nM, one equivalent of FlAsH
P2285C/Q2320C FAP-1 [12] = test: FlAsH inhibition of total PTP activity of crude E. coli lysates, pNPP; type: biochemical, human; conditions: whole-cell E. coli lysate
Summary of the method: (§4)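 Cells are lysed by French press (~2000 psi) in 50 mM Tris pH 7.8, 500 mM NaCl, 5 mM imidazole. Clarified lysate takes compound or DMSO (1%) for 120 min at 37 °C. Total pNPP activity is normalized to DMSO.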

P720C/H755C PTPH-1 [13] = test: as above; type: biochemical, human; conditions: whole-cell E. coli lysate
Summary of the method: as §4

P160C/V184C HePTP [14] = test: FlAsH inhibition of total PTP activity of crude E. coli lysates, pNPP; type: biochemical, human; conditions: whole-cell E. coli lysate
wild-type FAP-1 [15] = test: FlAsH inhibition of total PTP activity of crude E. coli lysates, pNPP; type: biochemical, human; conditions: whole-cell E. coli lysate, FlAsH concentrations that strongly inhibit the mutant
Summary of the method: as §4

wild-type PTPH-1 [16] = test: as above; type: biochemical, human; conditions: whole-cell E. coli lysate, FlAsH concentrations that strongly inhibit the mutant
Summary of the method: as §4

wild-type HePTP [17] = test: as above; type: biochemical, human; conditions: whole-cell E. coli lysate, FlAsH concentrations that strongly inhibit the mutant
Summary of the method: as §4

wild-type Shp2 [18] = molecular target: T1, wild-type Shp2; test: SDS/PAGE and fluorescence visualization of protein/FlAsH complexes; type: binding; conditions: 6 μM FlAsH, 2 μg enzyme, UV visualization
V368C Shp2 [19] = molecular target: T2, V368C Shp2; test: as above; type: binding; conditions: 6 μM FlAsH, 2 μg enzyme, UV visualization, band at approximately 37 kD
wild-type PTP1B [20] = test: as above; type: binding, human; conditions: 6 μM FlAsH, UV visualization
P87C PTP1B [21] = molecular target: T3, P87C PTP1B; test: as above; type: binding; conditions: 6 μM FlAsH, UV visualization
P87C/A122C PTP1B [22] = molecular target: T4, P87C/A122C PTP1B; test: as above; type: binding; conditions: 6 μM FlAsH, UV visualization, band at 45 kD
V368C Shp2 [23] = molecular target: T2, V368C Shp2; test: Mass-spectrometry-based FlAsH-induced cysteine-protection assay; type: binding; conditions: 2.7 μM enzyme, 27 μM FlAsH, 50 mM iodoacetic acid, LC/MS/MS
Summary of the method: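 Enzyme (2.7 μM) is incubated 30 min with 27 μM test compound or DMSO in pH 7.0 dimethylglutarate/EDTA/1 mM TCEP. Free cysteines are carboxymethylated with 50 mM iodoacetic acid (30 min), quenched with 100 mM TCEP, precipitated and gel-separated, then trypsin-digested in gel. Nano-LC/MS/MS uses HCD. Peptide precursor intensity ratios (compound/DMSO) are normalized to the mean of non-cysteine peptide ratios.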

[24] = 500 nM FlAsH, continuous pNPP assay, no pre-incubation

O=C(O)c1ccccc1-c1c2ccc(=O)c([As]3SCCS3)c-2oc2c([As]3SCCS3)c(O)ccc12 [FlAsH]
effect of β-mercaptoethanol on FlAsH's inhibitory effects (wild-type Shp2 [1]; 125 nM FlAsH, varying β-ME): attenuates
time to 50% activity (wild-type Shp2 [1]; [24]): ~ 11 minutes
effect of β-mercaptoethanol on potency of FlAsH inhibition (V368C Shp2 [2]; 125 nM FlAsH, varying β-ME up to 8,000 times excess): no significant changes
time to 50% activity (V368C Shp2 [2]; [24]): ~ 7 minutes
effect of FlAsH on enzymatic activity (wild-type PTP1B [3]): unaffected
time for phosphatase activity to decrease to 50% of initial rate (P87C PTP1B [4]): approximately 10 minutes
inhibition by FlAsH (P87C/A122C PTP1B [5]): potently inhibited
inhibition of phosphatase activity (wild-type FAP-1 [6]): not significantly inhibited
inhibition of phosphatase activity (P2285C/Q2320C FAP-1 [7]): drastically reduced catalytic activity
inhibition of phosphatase activity (wild-type PTPH-1 [8]): not significantly inhibited
inhibition of phosphatase activity (P720C/H755C PTPH-1 [9]): novel sensitivity to FlAsH
inhibition of phosphatase activity (wild-type HePTP [10]): not significantly inhibited
inhibition of phosphatase activity (P160C/V184C HePTP [11]): drastically reduced catalytic activity
inhibition of total PTP activity of lysate (P2285C/Q2320C FAP-1 [12]): strongly inhibited
inhibition of total PTP activity of lysate (P720C/H755C PTPH-1 [13]): strongly inhibited
inhibition of total PTP activity of lysate (P160C/V184C HePTP [14]): strongly inhibited
inhibition of total PTP activity of lysate (wild-type FAP-1 [15]): no effects
inhibition of total PTP activity of lysate (wild-type PTPH-1 [16]): no effects
inhibition of total PTP activity of lysate (wild-type HePTP [17]): no effects
fluorescent band of protein/FlAsH conjugate after SDS/PAGE (wild-type Shp2 [18]): not present
fluorescent band of protein/FlAsH conjugate after SDS/PAGE (V368C Shp2 [19]): strongly fluorescent band
fluorescent band of protein/FlAsH conjugate after SDS/PAGE (wild-type PTP1B [20]): fail to produce strongly fluorescent bands
fluorescent band of protein/FlAsH conjugate after SDS/PAGE (P87C PTP1B [21]): fail to produce strongly fluorescent bands
fluorescent band of protein/FlAsH conjugate after SDS/PAGE (P87C/A122C PTP1B [22]): strongly fluorescent band
protection of cysteines from modification by IAA (V368C Shp2 [23]): strongly protects C333, C367, and C368
